Screening results: PubChem, several laboratories
This is a sample that favours compounds with a hit; in the whole collection about 6.7% have one here.
CHOP inh = blocks CHOP induction under ER stress; CHO-K1 CHOP-promoter luciferase, tunicamycin-induced, 15-18 h; inhibition, % at 10 µM; 220,000 compounds, 3.8% hits;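 active = compounds that reduced the stress-induced luciferase reporter signal by more than about 70% of percent inhibition, limit read from the data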;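 note: 0% = tunicamycin plus vehicle and 100% = wells without tunicamycin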
GRIN3A LBD mod = modulates the human NR3A ligand-binding domain; NR3A LBD differential scanning fluorimetry, Tm shift; 0% = protein alone, 100% = glycine-bound protein; Tm shift relative to glycine control, % at 25 µM; 340,000 compounds, 2.5% hits;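 active = melting temperature shift of at least 10% of the positive control shift, at one fixed dose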
PREPL inhibitor = inhibits the human prolyl oligopeptidase-like enzyme; Q4J6C6; recombinant PREPL, fluorescence polarization activity-based probe; inhibition, % at 5.96 µM; 320,000 compounds, 0.68% hits; AID 2751; in the data active = inhibition above about 43%;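 note: 0% = enzyme with DMSO and 100% = wells lacking enzyme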
CSC inhib = blocks cancer stem cells; cancer stem cell-like cells viability, luminescence; inhibition, % at 7.5 µM; 300,000 compounds, 1.1% hits; in the data active = inhibition above about 75%; inconclusive = no clear call, values can overlap the other calls; tested in HMLE shEcad cells
Beta apoptosis = beta cell apoptosis inhibition. 300,000 compounds, 0.8% hits. INS-1E cytokine-induced death, ATP luminescence, 48 h; percent of positive-control rescue, neutral wells zero. protection from apoptosis, % (no concentration beside the values). AID 435005;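 active = Every replicate reaches about 75%, or at least half do and their mean reaches it too, limit read from the data; inconclusive = At least half of replicates reach the limit but their mean does not; inactive = Under half of replicates reach the limit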;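 note: 0% = cytokine-treated negative control wells and 100% = positive control rescue; higher means more ATP so stronger rescue from cytokine killing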
T cruzi inh = T. cruzi replication inhibition; T. cruzi beta-gal in NIH3T3, luminescence, 90 h; inhibition, % (test concentration not listed); 300,000 compounds, 1.4% hits; AID 1885;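 active = mean inhibition across valid replicates above about 55%, limit read from the data; inconclusive = mean below that limit but half or more replicates reach it; inactive = mean below it, under half of replicates reach it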;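 note: signal also drops with host cell toxicity which is not excluded here; 0% = plate median of DMSO wells and 100% = zero luminescence signal; higher percent means less beta-gal luminescence so fewer parasites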
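assay system = mouse NIH/3T3 fibroblasts infected with β-gal-expressing T. cruzi Tulahuen C4 | input = 5,000 NIH/3T3 host cells per well | buffer or medium = DMEM plus 2% FBS | timing = 3 h host attachment, then at least 90 h co-culture | measured by = GalScreen luminescence, 60 min | evaluation = luminescence reflecting intracellular parasite burden, expressed as percent inhibition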
CHOP inh conf = confirmation of CHOP induction inhibitors | inhibition, % at 10 µM | 2,100 compounds, 45% hits | shares compounds with CHOP inh | CHO-CHOP promoter luciferase reporter, tunicamycin-induced, luminescence;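 active = mean of three repeat readings of reporter signal inhibition above a set limit, cut at about 70% in these data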;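 note: 0% = tunicamycin plus vehicle and 100% = wells lacking tunicamycin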
The depositor's hits bear a star; ? = inconclusive; . = not tested or not shown; ! = repeats disagree.

SMILES	CHOP inh	GRIN3A LBD mod	PREPL inhibitor	CSC inhib	Beta apoptosis	T cruzi inh	CHOP inh conf
COc1cc(O)c(C(=O)CC(=O)c2ccncc2)c(OC)c1	.	0	.	.	.	.	.
CC(C)CCSc1nc2c(c(=O)[nH]c(=O)n2C)n1CCCc1ccccc1	105*	3	10	12	3	52	106*
Cc1ccc2c(c1)/C(=N/OS(=O)(=O)c1ccccc1)CCS2	.	3	-11	-15	3	-8	.
O=c1cc(CN2CC(O)Cc3ccc4ccccc4c32)nc2sccn12 (centres undefined)	20	-1	9	-15	-19	0	.
CCOC(=O)N/N=C/c1ccc(N(CC)CC)cc1O	-35	-1	10	.	.	-8	.
CCC(C)(C)c1ccc(Oc2cccc(C(=O)O)c2)cc1	-11	4	-3	19	-2	12	.
Nc1cc(Cl)ccc1Oc1ccc(Cl)cc1	96*	1	4	-2	3	10	134*
COc1ccc2[nH]c3c(N4CC(C)OC(C)C4)ncnc3c2c1 (centres undefined)	-3	-2	-1	1	6	3	.
CCOc1ccc(-c2nnc(SCC(=O)Nc3ccc4c(c3)c3ccccc3n4CC)n2N)cc1	98*	-2	5	52	71	2	39
COc1cc(/C=N/N=C(/C(=O)c2ccccc2)c2ccccc2)cc(OC)c1O	99*	-11	6	20	11	14	1
CCOc1ccc2nc(NC(=O)CSc3nnnn3C3CCCCC3)sc2c1	107*	0	1	-10	-7	56*	110*
COc1ccccc1-c1cc(C(F)(F)F)nc(S(C)(=O)=O)n1	112*	0	-3	85*	2	-60	-336
CCOC(=O)/C=c1\s/c(=C\c2sccc2C)c(=O)n1CC(=O)NCc1ccc(C)cc1	99*	.	16	14	12	8	20
COc1ccc2cc(C(=O)N/N=C/c3sc4ccccc4c3O)ccc2c1	97*	12*	22	147*	92*	15	-17
NS(=O)(=O)OCc1ccc(C(F)(F)F)cc1	.	0	-5	0	2	1	.
Cc1ccc2nc(NC(=O)C3CCN(S(=O)(=O)c4cc([N+](=O)[O-])ccc4Cl)CC3)sc2c1	97*	5	12	13	4	67*	89*
O=C(C1=C(O)C(=O)N(CC2CCCO2)C1c1ccccc1)c1ccco1 (centres undefined)	.	0	-9	-10	-8	-5	.
N#CC1=C(N)Oc2n[nH]c(-c3cccs3)c2C1C1CCCCC1 (centres undefined)	104*	-21	-8	-12	-1	0	37
CC(C)Sc1nc2c(c(=O)[nH]c(=O)n2C)n1Cc1ccc(Cl)cc1	47	-4	11	7	10	-5	.
CC(OC(=O)/C=C/c1ccccc1)C(=O)N1CCc2ccccc21 (centres undefined)	.	0	8	14	.	10	.
Cn1c(=O)c2c(nc(NC3CCCCC3)n2Cc2ccccc2)n(C)c1=O	18	2	15	25	.	8	.
CC1C/C(=C/c2ccncc2)C(=O)/C(=C/c2ccncc2)C1 (centres undefined)	99*	1	0	77*	112*	38	-59
C=CCOC(=O)C1=C(C)NC(SCC(=O)Nc2nccs2)=C(C#N)C1c1cccs1 (centres undefined)	99*	1	-17	69	13	52	42
COc1ccc(NC(=O)COC(=O)C2CCN(S(=O)(=O)c3ccccc3)CC2)cc1Cl	.	-3	9	-2	-3	13	.
O=C(Nc1ccc(OC(F)F)cc1)Nc1cccc(C(F)(F)F)c1	110*	39*	6	71	78*	42	86*
Cc1cc2nc(-c3ccc(SCC(=O)N4CCc5ccccc54)nc3)[nH]c2cc1C	107*	25*	12	52	15	44	26
Cc1cccc(C(=O)c2cnc3ccccc3c2-c2ccccc2)c1	102*	-1	-16	18	-2	18	77*
C=CCOC(=O)C1=C(C)NC(SCC(=O)Nc2nccs2)=C(C#N)C1c1ccc(Cl)cc1 (centres undefined)	106*	-11	-18	-2	6	51	132*
